# Article PMC7203693 (ACS Omega, 2020)
# What was measured:
# [1] = target: AChE (Homo sapiens, UniProt P22303); experiment: biochemical
# [2] = test system: PC12 cells; experiment: Cytotoxicity in PC12 cells; assay type: cell-based; conditions: 10 μM, 24 h
# How it was run: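 PC12 cells were grown in DMEM with 10% FBS and penicillin/streptomycin (37 °C, 5% CO2), seeded at 10⁵/well and left 24 h. Test compound (DMSO stock diluted in medium) was given at 10 μM for 24 h, with edaravone as positive control. MTT was added for 2 h, formazan was dissolved in DMSO, and absorbance was read at 490 nm.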
# [3] = test system: AD model rats; experiment: Open-field test in Aβ25-35-induced AD model rats; assay type: in vivo; conditions: for total distance moved in open field: AD rats, Aβ model group 17.34 ± 3.88
# How it was run: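 After 1 h acclimation, each rat explored a dimly lit 100 × 100 × 50 cm box for 2 min, with 70% ethanol cleaning between trials. Video gave total distance and central-zone time. Mean ± SEM, t-test.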
# [4] = Acute oral toxicity test in mice; assay type: in vivo; conditions: both, ICR, mouse, in vivo, po
# How it was run: (§1)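 ICR mice (18–22 g, half male, half female), seven groups of 10. Single oral gavage of 1310, 1638, 2048, 2560, 3200 or 4000 mg/kg, suspended in 0.5% carboxymethyl cellulose; the control group received vehicle. General behaviour, toxicity signs and mortality were followed for 14 days. LD50 was estimated by log-probit regression of mortality.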
# [5] = test system: ICR mice; experiment: Acute oral toxicity test in mice; assay type: in vivo; conditions: for deaths: 10 animals; for deaths / death rate: 14 day
# How it was run: as §1
# [6] = test system: AD model rats; experiment: Morris water maze in Aβ25-35-induced AD model rats; assay type: in vivo; conditions: compared to the model rats (p < 0.05)
# How it was run: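 Pool 180 cm wide, water at 25 ± 1 °C, hidden platform 2 cm submerged. Training: four 2-min trials daily (30 min apart) for 5 days. Escape latency and swim path were video-tracked. Probe trial: platform removed, 2-min swim, crossings counted. Mean ± SEM, t-test.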
# [7] = test system: AD model rats; experiment: HE staining of hippocampus CA3 region of AD model rats; assay type: in vivo; conditions: AD rats, 5, 10, and 20 mg/kg
# [8] = test system: AD model rats; experiment: Nissl staining of hippocampal CA1 region of AD model rats; assay type: in vivo; conditions: 10 and 20 mg/kg groups
# How it was run: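 Brains were paraformaldehyde-postfixed and cryoprotected in 30% sucrose. Frozen 25 μm hippocampal sections were stained with 2% cresyl violet for 5 min. Necrotic CA1 cells were counted by light microscopy (n = 5 rats/group, three sections per rat).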
# [9] = test system: AD model rats; experiment: Bielschowsky silver staining of hippocampus of AD model rats; assay type: in vivo; conditions: AD rats, 10, 20 mg/kg, versus AD model group
# How it was run: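 SD rats (8 weeks, 280 ± 10 g) got bilateral hippocampal Aβ25-35 (10 μg in 2 μL, pre-aggregated 4 days at 37 °C); sham rats got saline. Formalin-fixed paraffin coronal sections (40 μm) were stained by modified Bielschowsky silver (20% AgNO3, ammoniacal silver), and positive neurons were counted at 10 × 40.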
# [10] = test system: Aβ1-42; experiment: Immunohistochemistry for Aβ1-42 in hippocampus of AD model rats; assay type: in vivo; conditions: AD rats, 10, 20 mg/kg, compared with the model group (p < 0.05)
# How it was run: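 Hippocampal sections from five rats: endogenous peroxidase blocked, 5% normal goat serum in 0.3% Triton/PBS, rabbit anti-Aβ1-42 (1:300) overnight at 4 °C, biotinylated goat anti-rabbit (1:500) 1 h at room temperature, then DAB for 10 min.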
# [11] = mice, single oral dose 1310 mg/kg
# [12] = mice, single oral dose 1638 mg/kg
# [13] = mice, single oral dose 2048 mg/kg
# [14] = mice, single oral dose 2560 mg/kg
# [15] = mice, single oral dose 3200 mg/kg
# [16] = mice, single oral dose 4000 mg/kg
# Chain of AChE (P22303 32-614): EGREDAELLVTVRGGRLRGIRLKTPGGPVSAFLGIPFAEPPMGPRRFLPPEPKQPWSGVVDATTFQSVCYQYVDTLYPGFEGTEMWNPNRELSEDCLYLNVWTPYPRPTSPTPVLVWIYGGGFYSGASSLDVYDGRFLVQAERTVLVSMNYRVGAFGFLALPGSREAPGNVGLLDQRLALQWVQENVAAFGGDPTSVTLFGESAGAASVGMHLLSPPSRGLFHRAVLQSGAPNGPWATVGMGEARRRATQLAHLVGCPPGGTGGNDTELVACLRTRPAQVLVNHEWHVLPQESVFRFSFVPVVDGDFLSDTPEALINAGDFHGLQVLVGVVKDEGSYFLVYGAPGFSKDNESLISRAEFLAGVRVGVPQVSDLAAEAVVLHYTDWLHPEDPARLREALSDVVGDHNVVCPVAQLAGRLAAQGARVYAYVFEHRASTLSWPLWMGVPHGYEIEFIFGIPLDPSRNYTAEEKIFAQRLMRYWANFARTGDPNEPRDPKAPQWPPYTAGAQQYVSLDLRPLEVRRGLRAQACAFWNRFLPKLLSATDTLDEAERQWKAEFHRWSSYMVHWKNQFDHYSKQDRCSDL
smiles,measurement,setting,value
"COc1c(OC(=O)N(C)c2ccccc2C)cc2oc3cc4c(c(O)c3c(=O)c2c1CC=C(C)C)C=CC(C)(C)O4 [AMG-3, 5-Hydroxy-8-methoxy-2,2-dimethyl-7-(3-methylbut-2-en-1-yl)-6-oxo-2,6-dihydropyrano[3,2-b]xanthen-9-yl methyl(o-tolyl)carbamate]",IC50,[1],32.9 ± 7.78 µM
same,"inhibition ratio (cytotoxic effect, cell proliferation)",[2],5.9%
"COc1cc2c(cc1OC)C(=O)C(CC1CCN(Cc3ccccc3)CC1)C2 (stereo not drawn) [donepezil, reference compound]",total distance moved in open field,[3]; donepezil 1 mg/kg oral once daily 30 days,31.37 ± 7.14 m
"COc1c(O)cc2oc3cc(O)c(CC=C(C)C)c(O)c3c(=O)c2c1CC=C(C)C [α-M, 1,3,6-trihydroxy-7-methoxy-2,8-bis(3-methylbut-2-en-1-yl)-9H-xanthen-9-one, reference compound]",IC50,[1],34.3 ± 6.06 µM
same,"inhibition ratio (cytotoxic effect, cell proliferation)",[2],73.1%
"COc1c(OC(=O)N(C)c2ccccc2)cc2oc3cc4c(c(O)c3c(=O)c2c1CC=C(C)C)C=CC(C)(C)O4 [AMG-1, 5-Hydroxy-8-methoxy-2,2-dimethyl-7-(3-methylbut-2-en-1-yl)-6-oxo-2,6-dihydropyrano[3,2-b]xanthen-9-yl methyl(phenyl)carbamate]",IC50,[1],52.6 ± 11.3 µM
same,"inhibition ratio (cytotoxic effect, cell proliferation)",[2],7.2%
same,LD50 at 14 day,[4],2470 mg/kg
same,toxicity at the dose for administration,[5]; level of 20 mg/kg or less,no obvious toxicity
same,signs of toxicity,"[5]; mice, acute oral toxicity experiment period",messy furs and loose gray stool around the anus
same,time found dead after administration,"[5]; mice, highest dosed group 4000 mg/kg oral",16 to 48 h
same,deaths,[5]; [11],0
same,death rate,[5]; [11],0%
same,deaths,[5]; [12],1
same,death rate,[5]; [12],10%
same,deaths,[5]; [13],4
same,death rate,[5]; [13],40%
same,deaths,[5]; [14],6
same,death rate,[5]; [14],60%
same,deaths,[5]; [15],7
same,death rate,[5]; [15],70%
same,deaths,[5]; [16],9
same,death rate,[5]; [16],90%
same,time spent in the central zone in open field,"[3]; AD rats, 5, 10, 20 mg/kg oral 30 days, compared to the Aβ model group",dose-dependent increase
same,total distance moved in open field,[3]; AMG-1 20 mg/kg oral once daily 30 days,28.55 ± 6.87 m
same,time in the target quadrant,[6]; probe trial,significantly more time
same,time to reach the place of the removed platform,[6]; probe trial,significantly less time
same,escape latency in Morris water maze,[6]; retention phase,significant improvements
same,total distance traveled in Morris water maze,[6]; retention phase,significant improvements
same,"pyramidal cell morphology and density, hippocampus CA3 (HE staining)",[7],better cell morphology and density than those in the model group
same,neuronal damage in hippocampal CA1 (Nissl staining),[8],significantly attenuated
same,number of senile plaques in hippocampus (silver staining),[9],less
same,expression of Aβ1-42 in hippocampus (immunohistochemistry),[10],significantly reduced expression
"CCN(C(=O)Oc1cc2oc3cc4c(c(O)c3c(=O)c2c(CC=C(C)C)c1OC)C=CC(C)(C)O4)c1ccccc1 [AMG-2, 5-Hydroxy-8-methoxy-2,2-dimethyl-7-(3-methylbut-2-en-1-yl)-6-oxo-2,6-dihydropyrano[3,2-b]xanthen-9-yl ethyl(phenyl)carbamate]",IC50,[1],35.1 ± 9.38 µM
same,"inhibition ratio (cytotoxic effect, cell proliferation)",[2],6.7%
"CC1=NN(c2ccccc2)C(=O)C1 [edaravone, reference compound]","inhibition ratio (cytotoxic effect, cell proliferation)",[2],0%
